Each structure is given as a SMILES string. In brackets after ≈: the same amount, converted by molar mass. Activity calls are given as the source filed them. The rule behind the calls is not given here.

Data set [1] has as its system Staphylococcus aureus. Put plainly: Antibacterial activity against Staphylococcus aureus Smith infected in Swiss Webster mouse assessed as assessed as protection against microbe-induced mortality at 10 mg/kg, iv administered as single dose 15 mins post bacterial challenge measured 48 hrs post infection. It is filed as functional. The essentials: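 Swiss Webster mice (n = 10/group) were challenged i.p. with 8.3 × 10^8 CFU. After 15 min they received a single i.v. dose in 10% dimethyl acetamide–5% dextrose in water (pH 4.0), alongside vehicle and daptomycin (10 mg/kg) controls. Survival was followed for 48 h.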

The subject of data set [2] is Bacillus subtilis. Nature of the data set: Disruption of bacterial membrane permeability in Bacillus subtilis BD54 using DiSC3 fluorescent dye staining based fluorimetric assay. It is filed as functional, organism-based. The essentials: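 B. subtilis BD54 was grown in LB to OD600 0.4–0.5, washed and resuspended to OD600 0.1 in 5 mM HEPES pH 7.4 with 20 mM glucose. Cells were loaded with 1 µM DiSC3(5) for 10 min at room temperature, then 100 mM KCl was added. […] Fluorescence (ex 622/em 670 nm) was read after 5 min in eight wells per condition. DNP at 200 µg/ml served as positive control.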

Data set [3] concerns Escherichia coli. Put plainly: Antimicrobial activity against Escherichia coli J53 clinical isolate by broth microdilution method. In kind it is functional.
In data set [4] the test system is Bacillus licheniformis. Put plainly: Antimicrobial activity against Bacillus licheniformis clinical isolate by broth microdilution method. It is filed as functional. (In general: Dilution methods test growth across graded concentrations, often in twofold steps.)
Data set [5] relates to Enterococcus faecalis. Put plainly: Antimicrobial activity against vancomycin-resistant Enterococcus faecalis ATCC 51575 by broth microdilution method. It is filed as functional.
Data set [6] deals with Burkholderia thailandensis. Put plainly: Antimicrobial activity against Burkholderia thailandensis by broth microdilution method. It is filed as functional.
The test system of data set [7] is Bacillus anthracis. Nature of the data set: Antimicrobial activity against Bacillus anthracis Sterne vegetative cells by broth microdilution method. It is filed as functional.
Data set [8] deals with Staphylococcus aureus. Nature of the data set: Antimicrobial activity against methicillin-resistant Staphylococcus aureus 1094 by broth microdilution method. It is filed as functional.
Data set [9] relates to Staphylococcus aureus. Put plainly: Antimicrobial activity against Staphylococcus aureus by broth microdilution method. It is filed as functional. In short, it runs like this: (§1)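 Broth microdilution. Log-phase cultures (5 × 10^5 CFU/ml) seeded in 96-well plates with compound from 0 to 20 µM or 1% DMSO control. Incubated at 37°C for 16 to 20 h. Growth read as absorbance at 600 nm.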

The subject of data set [10] is Staphylococcus aureus. Nature of the data set: Antimicrobial activity against Staphylococcus aureus ATCC 25923 by broth microdilution method. In kind it is functional. The essentials: as §1
Data set [11] deals with Bacillus anthracis. Put plainly: Protection against Bacillus anthracis Sterne spores induced cell death in mouse J774A1 cells assessed as live viable cells at 10 uM by Sytox green dye staining assay relative to untreated control. It is filed as functional, J774.A1.
Data set [12] deals with Enterococcus faecalis. Put plainly: Antimicrobial activity against Enterococcus faecalis clinical isolate by broth microdilution method. It is filed as functional. In short, it runs like this:
as §1

Data set [13] relates to Bacillus subtilis. Put plainly: Inhibition of DNA synthesis in Bacillus subtilis BD54 at 5 X MIC by [3H]thymidine incorporation assay. It is filed as functional, organism-based. In short, it runs like this:
(§2)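 Precursors were [methyl-3H]thymidine (DNA), [5-3H]uridine (RNA), L-[4,5-3H]leucine (protein) and N-acetyl-D-[1-3H]glucosamine (cell wall). Samples taken over time, precipitated with equal volume of ice-cold 20% TCA, filtered on glass fibre, and counted. cpm plotted against time.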

For data set [14], the system named is Bacillus anthracis. Nature of the data set: Antimicrobial activity against Bacillus anthracis Sterne spores by broth microdilution method. In kind it is functional.
The subject of data set [15] is Bacillus anthracis. Put plainly: microbe, parasite or virus in culture. As to conditions: Ames.
Data set [16] relates to Enterococcus faecium. Put plainly: Antimicrobial activity against vancomycin-resistant Enterococcus faecium B42762 by broth microdilution method. In kind it is functional.
Data set [17] has as its system Mycolicibacterium smegmatis. Nature of the data set: Antimicrobial activity against Mycobacterium smegmatis 700009 by broth microdilution method. In kind it is functional. The essentials:
as §1

Data set [18] has as its system Bacillus anthracis. Put plainly: Inhibition of spore germination in Bacillus anthracis Sterne spores at MIC after 4 hrs. It is filed as functional, organism-based.
The test system of data set [19] is Bacillus subtilis. Nature of the data set: Inhibition of RNA synthesis in Bacillus subtilis BD54 at 5 X MIC by [5-3H]uridine incorporation assay. In kind it is functional. The essentials:
as §2

Data set [20] has as its system Mycolicibacterium smegmatis. Nature of the data set: Antimicrobial activity against Mycobacterium smegmatis 35798 by broth microdilution method. It is filed as functional. In short, it runs like this: as §1
Data set [21] has as its system Burkholderia pseudomallei. Put plainly: Antimicrobial activity against Burkholderia pseudomallei DD503 by broth microdilution method. It is filed as functional.
Data set [22] deals with Bacillus anthracis. Nature of the data set: Antimicrobial activity against Bacillus anthracis Ames by broth microdilution method in presence of 10% fetal calf serum. It is filed as functional.
Data set [23] relates to Bacillus anthracis. Put plainly: Protection against Bacillus anthracis Sterne spores induced cell death in mouse J774A1 cells assessed as dead cells at 10 uM by Sytox green dye staining assay relative to untreated control. It is filed as functional, J774.A1.
For data set [24], the system named is Bacillus pumilus. Nature of the data set: Antimicrobial activity against Bacillus pumilus clinical isolate by broth microdilution method. It is filed as functional. In short, it runs like this:
as §1

Data set [25] deals with Enterococcus faecalis. Nature of the data set: Antimicrobial activity against Enterococcus faecalis 29212 clinical isolate by broth microdilution method. In kind it is functional.
In data set [26] the test system is Yersinia pestis. Nature of the data set: Antimicrobial activity against Yersinia pestis by broth microdilution method. In kind it is functional.
Data set [27] deals with Pseudomonas aeruginosa. Nature of the data set: Antimicrobial activity against Pseudomonas aeruginosa PAO1 by broth microdilution method. In kind it is functional. The essentials: as §1
The test system of data set [28] is Priestia megaterium. Put plainly: Antimicrobial activity against Bacillus megaterium clinical isolate by broth microdilution method. In kind it is functional.
Data set [29] deals with Staphylococcus aureus. Put plainly: Antimicrobial activity against methicillin-resistant Staphylococcus aureus clinical isolate by broth microdilution method. In kind it is functional.
For data set [30], the system named is Bacillus subtilis. Put plainly: Inhibition of cell wall synthesis in Bacillus subtilis BD54 at 5 X MIC by N-acetyl-D-[1-3H] glucosamine incorporation assay. In kind it is functional. The essentials:
as §2

Data set [31] in a line: Cytotoxicity against human HeLa cells after 3 days by MTS assay in presence of 10% fetal calf serum. In kind it is cell-based. (In general: Tetrazolium dyes change colour on reduction, which living cells bring about.)
Data set [32] deals with Bacillus anthracis. Nature of the data set: microbe, parasite or virus in culture. As to conditions: Ames. This is another data set of the same source.
In data set [33] the test system is Burkholderia cepacia. Nature of the data set: Antimicrobial activity against Burkholderia cepacia clinical isolate by broth microdilution method. It is filed as functional. In short, it runs like this: as §1
The test system of data set [34] is Brevibacillus brevis. Nature of the data set: Antimicrobial activity against Bacillus brevis clinical isolate by broth microdilution method. In kind it is functional. The essentials:
as §1

In data set [35] the test system is Burkholderia mallei. Nature of the data set: Antimicrobial activity against Burkholderia mallei ATCC 23344 by broth microdilution method. In kind it is functional.
The subject of data set [36] is Mycolicibacterium smegmatis. Put plainly: Antimicrobial activity against Mycobacterium smegmatis 19420 by broth microdilution method. It is filed as functional. The essentials:
as §1

In data set [37] the test system is Bacillus subtilis. Nature of the data set: Antimicrobial activity against Bacillus subtilis clinical isolate by broth microdilution method. In kind it is functional.
Data set [38] has as its system Klebsiella pneumoniae. Nature of the data set: Antimicrobial activity against Klebsiella pneumoniae 5657 by broth microdilution method. It is filed as functional. In short, it runs like this: as §1
Data set [39] relates to Bacillus anthracis. Put plainly: Antimicrobial activity against Bacillus anthracis Vollum clinical isolate by broth microdilution method. It is filed as functional.

As for `CCCCCCCCCC(=O)N[C@@H](Cc1c[nH]c2ccccc12)C(=O)N[C@H](CC(N)=O)C(=O)N[C@@H](CC(=O)O)C(=O)N[C@@H]1C(=O)NCC(=O)N[C@@H](CCCN)C(=O)N[C@@H](CC(=O)O)C(=O)N[C@H](C)C(=O)N[C@@H](CC(=O)O)C(=O)NCC(=O)N[C@H](CO)C(=O)N[C@@H]([C@H](C)CC(=O)O)C(=O)N[C@@H](CC(=O)c2ccccc2N)C(=O)O[C@@H]1C`, in [1], the survival at 10 mg/kg came to 80%.
As for `O=[N+]([O-])c1ccc(O)c([N+](=O)[O-])c1`, the outcome in data set [2] was Active.
Consider `c1cc2cc(-c3ccc4cc(-c5ccc6oc(C7=NCCN7)cc6c5)[nH]c4c3)[nH]c2cc1C1=NCCN1`, for which the MIC in data set [3] was 1.4 mg/L (≈ 2.89 µM); in data set [4] it was 1.4 mg/L (≈ 2.89 µM); in [5], 0.1 mg/L (≈ 0.206 µM); in [6], 2.8 mg/L (≈ 5.78 µM); in [7], 0.7 mg/L (≈ 1.44 µM); in data set [8] it was 0.5 mg/L (≈ 1.03 µM). For the same molecule, the MIC in [9] turned out to be 0.7 mg/L (≈ 1.44 µM); in [10], 0.3 mg/L (≈ 0.619 µM); in [12], 0.7 mg/L (≈ 1.44 µM); in [14] it was 0.4 mg/L (≈ 0.825 µM); in data set [15], 1.4 mg/L (≈ 2.89 µM); in data set [16], 0.1 mg/L (≈ 0.206 µM). Besides, the MIC was < 0.1 mg/L in data set [17]; < 0.1 mg/L in data set [20]; > 9.7 mg/L in data set [21]; 1.4 mg/L in data set [22]; 0.4 mg/L (≈ 0.825 µM) in data set [24]; 0.1 mg/L (≈ 0.206 µM) in data set [25]. Further, the MIC in data set [26] is 9.7 mg/L (≈ 20 µM); in data set [27], > 80 mg/L; in [28], 0.4 mg/L (≈ 0.825 µM); in data set [29] it was 2.8 mg/L (≈ 5.78 µM); in data set [32], 0.2 mg/L (≈ 0.413 µM); in data set [33], 22 mg/L (≈ 45.4 µM). The MIC in data set [34] was 0.2 mg/L (≈ 0.413 µM); in data set [35], > 9.7 mg/L; in data set [36], 0.1 mg/L (≈ 0.206 µM); in data set [37], 0.4 mg/L (≈ 0.825 µM); in [38], 16 mg/L (≈ 33 µM); in data set [39] it was 0.4 mg/L (≈ 0.825 µM). The Activity in data set [11] was found to be 75%; in [23], 24%. Further, the inhibition entry in data set [13] was “Active”. For the same molecule, the figures for the MBC in data set [15], in data set [32] and in [39] were 2.8 mg/L (≈ 5.78 µM), 1.2 mg/L (≈ 2.48 µM) and 0.4 mg/L (≈ 0.825 µM), respectively. For the same molecule, in data set [18], the inhibition result was “inactive”. Also, the “inhibition (INH)” value in data set [19] and in data set [30] was 40% throughout. In addition, the CC50 (as a rule, the concentration that lowers cell viability or growth by half) at 72 h in data set [31] was 17 mg/L.

Values taken from ChEMBL document CHEMBL1687745 (Antimicrob Agents Chemother, 2009).
